# From article PMC3474356 (Chemistry & biology, 2011)
# Assays:
# liver stage P. berghei = test: P. berghei liver stage assay in HepG2 cells; assay type: cell-based; conditions: Plasmodium berghei, HepG2, 45 h, read-out: IC50 liver stage P. berghei
# In short: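 Luciferase-expressing P. berghei ANKA sporozoites (4,000, from mosquito salivary glands) infect 12,000 HepG2 cells with or without test compound; final DMSO 0.3%. Parasite growth is read by luciferase luminescence 45 h post-infection. Results are mean ± SD, and experiments were repeated 2-3 times.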
# P. falciparum 3D7 strain = test: P. falciparum 3D7 growth inhibition; assay type: cell-based; conditions: Plasmodium falciparum, 3D7, read-out: EC50 growth 3D7
# pfNDH2 = pfNDH2 (Plasmodium falciparum, UniProt Q8I302); test: pfNDH2 enzyme activity assay; assay type: biochemical
# P. falciparum Dd2 strain = test: P. falciparum Dd2 growth inhibition; assay type: cell-based; conditions: Plasmodium falciparum, DD2, read-out: EC50 growth Dd2
# pfDHOD = molecular target: T1, pfDHOD (Plasmodium falciparum, UniProt Q08210); test: pfDHOD chromogen; assay type: biochemical
# T1 sequence (Q08210 24-569): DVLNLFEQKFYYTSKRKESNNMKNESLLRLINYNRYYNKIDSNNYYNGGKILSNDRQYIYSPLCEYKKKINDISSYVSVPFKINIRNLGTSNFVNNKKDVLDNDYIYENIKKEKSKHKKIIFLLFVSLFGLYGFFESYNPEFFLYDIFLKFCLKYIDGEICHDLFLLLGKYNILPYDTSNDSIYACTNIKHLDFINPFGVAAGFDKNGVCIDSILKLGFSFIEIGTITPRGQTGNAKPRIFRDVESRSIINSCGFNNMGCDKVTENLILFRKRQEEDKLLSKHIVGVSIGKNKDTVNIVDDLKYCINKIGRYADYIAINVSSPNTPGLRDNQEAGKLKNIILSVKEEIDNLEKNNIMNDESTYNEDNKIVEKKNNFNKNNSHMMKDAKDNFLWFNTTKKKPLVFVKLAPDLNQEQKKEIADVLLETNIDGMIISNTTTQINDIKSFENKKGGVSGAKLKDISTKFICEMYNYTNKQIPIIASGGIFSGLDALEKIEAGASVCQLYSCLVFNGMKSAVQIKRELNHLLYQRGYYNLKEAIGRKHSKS
# In short: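 DCIP reduction assay in 384-well format. Test compound in serial dilution; reaction started by adding pfDHOD and run for 10 min at 25 °C. Read-out A600.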
# [1] = tested on: Dd2-scDHOD parasite strain; test: Transgenic Dd2-scDHOD growth inhibition; assay type: cell-based; conditions: Plasmodium falciparum, DD2, read-out: EC50 growth Dd2-scDHOD
# hsCYT bc1 = hsCYT bc1 (Homo sapiens, UniProt P00156); test: Cytochrome c reductase activity, human; assay type: biochemical
# In short: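 Mitochondria from HEK293 cells pelleted at 400 g for 10 min, disrupted by N2 cavitation, then debris spin, 10,000 g pellet and 1–2 M sucrose gradient. Mitochondria (40 ug/ml) in 250 mM sucrose, 50 mM KH2PO4, 0.2 mM EDTA, 1 mM NaN3, 2.5 mM KCN with 50 uM cytochrome c. Started with 25 uM decylubiquinol; cytochrome c reduction read at 550 nm over the first 60 s.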
compound,measurement,setting,value
O=C1C(O)=C([C@H]2CC[C@H](c3ccc(Cl)cc3)CC2)C(=O)c2ccccc21 [atovaquone],IC50,liver stage P. berghei,0.3 nM
same,EC50,P. falciparum 3D7 strain,1 nM
same,IC50,pfNDH2,> 20 µM
same,EC50,P. falciparum Dd2 strain,1 nM
same,IC50,pfDHOD,> 20 µM
same,EC50,[1],> 5 µM
same,IC50,hsCYT bc1,350 ± 12 nM
